Shown are actives, neighbours in structure and some others; about 1.4% of the full set was active somewhere.
UCH37 DUB inh – human UCH37 deubiquitinating enzyme inhibition | Q9Y5K5 | inhibition, % (concentration not given with the values) | purified proteasome/UCH37, Ub-AMC cleavage fluorescence | 0.33% of 330,000 active;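 active = mean inhibition over replicate wells above about 20%, limit read from the data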
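assay system = human UCH37 enzyme supplied as purified proteasome complex | amount = proteasome at 0.15 nM in the dispensed enzyme solution | schedule = 30 min compound-proteasome preincubation then 25 min substrate reaction, room temperature | measured by = fluorescence, ex 355 nm, em 460 nm | benchmarks = no-proteasome wells (full inhibition) and compound-free wells (no inhibition)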
Tb MetRS inh – Trypanosoma brucei MetRS inhibition | inhibition, % at 11.9 µM | 0.4% of 360,000 active | purified T. brucei MetRS, ATP depletion, Kinase-Glo luminescence;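 active = inhibition above a per-plate cutoff of the control wells' mean inhibition plus 3 SD, cut at about 5.5% in these data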
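technique = Kinase-Glo luminescence, ATP depletion format | system = purified MetRS (methionyl-tRNA synthetase) enzyme from Trypanosoma brucei | timing = 15 min preincubation, 2 h reaction, all 25 °C | evaluation = percent inhibition versus plate control medians | dosing = single dose, 11.9 µM final nominal, 0.9% final DMSO | also added = substrates ATP, L-methionine and bulk Escherichia coli tRNA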
ATG4B inh – ATG4B (human) cysteine protease inhibition. Q9Y4P1. ATG4B cleavage of LC3-PLA2, NBD-HPC fluorescence, 1 h. inhibition, % at 8.33 µM. 0.51% of 340,000 active; in the data active = inhibition above about 40%
Target sequence (Q9Y4P1 whole entry, looked up): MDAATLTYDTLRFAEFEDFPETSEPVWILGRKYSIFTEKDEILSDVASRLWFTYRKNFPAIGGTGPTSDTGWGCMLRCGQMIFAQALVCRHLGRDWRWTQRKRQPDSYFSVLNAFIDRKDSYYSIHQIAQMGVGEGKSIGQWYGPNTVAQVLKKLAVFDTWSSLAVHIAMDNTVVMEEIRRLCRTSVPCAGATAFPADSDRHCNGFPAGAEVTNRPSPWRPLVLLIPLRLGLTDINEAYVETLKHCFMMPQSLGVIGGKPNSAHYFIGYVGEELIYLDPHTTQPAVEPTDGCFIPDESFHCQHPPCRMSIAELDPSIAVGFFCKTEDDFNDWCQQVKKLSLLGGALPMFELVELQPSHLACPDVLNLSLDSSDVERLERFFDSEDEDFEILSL
Rin1 Abl inh – blocks binding of human Rin1 to Abl. TR-FRET Rin1/Abl binding, biochemical. AID 588664. 0.4% of 360,000 active. inhibition, % at 7.35 µM; in the data active = inhibition above about 5%, passing the limit was not always enough
Tb MetRS conf – Trypanosoma brucei MetRS inhibition confirmed | T. brucei MetRS enzyme, luminescence (ATP depletion) | AID 624412 | shares compounds with Tb MetRS inh | inhibition, % at 11.9 µM | 93% of 1,400 active; in the data active = inhibition above about 7%
Jurkat tox – counter-screen for T. brucei MetRS inhibitors: Jurkat cell cytotoxicity. shares compounds with Tb MetRS inh. Jurkat cells viability, ATP luminescence. inhibition, % at 8.3 µM. 12% of 1,400 active; in the data active = inhibition above about 15%
Tb MetRS inh FP – T. brucei MetRS inhibition, orthogonal assay | purified T. brucei MetRS, fluorescence polarization | 44% of 1,400 active | inhibition, % at 11.9 µM | AID 651607 | shares compounds with Tb MetRS inh; in the data active = inhibition above about 17%
Large screens that a line does not name were inactive (follow-up assays come after a bar, where shown).

COC1=CC(=O)c2nc(Cl)ccc2C1=O	none (no result: UCH37 DUB inh, ATG4B inh)
CC1(C(=O)Nc2ccc3c(c2)OCO3)Cc2c(-c3ccc4c(c3)OCO4)ccnc2O1 (stereo not given)	none (no result: UCH37 DUB inh, ATG4B inh)
CCCCNC(=S)N(CCN(CC)CC)Cc1cc2cc3c(cc2[nH]c1=O)OCO3	Tb MetRS inh 8.8 | Tb MetRS conf 16 | Jurkat tox inactive | Tb MetRS inh FP inactive
CON=Cc1ccc(N2CCN(C(=O)c3ccc(F)cc3)CC2)c([N+](=O)[O-])c1	none (no result: Tb MetRS inh, ATG4B inh, Rin1 Abl inh)
COc1ccccc1CC(=O)NN1C(=O)c2ccccc2C1=O	none
C(=NNc1nc2ccccc2[nH]1)c1ccc2c(c1)OCO2	none (no result: Tb MetRS inh, ATG4B inh, Rin1 Abl inh)
Cc1ccc([C@@H]2CC=C(C(=O)O)[C@H](c3ccc(Br)cc3)N2S(=O)(=O)c2ccc(C)cc2)cc1	none
Cc1cc(Nc2ccccc2)nc(NCc2ccccc2)n1	none
Cc1nc(Nc2ccccc2)[nH]c(=O)c1CCC(C)C	Tb MetRS inh 7.5 | Tb MetRS conf 52 | Jurkat tox inactive | Tb MetRS inh FP 24
Oc1c(Br)cc(Br)c2cccnc12	none (no result: UCH37 DUB inh)
CCN(CC)S(=O)(=O)c1ccc(N2CCOCC2)c(NCC(=O)Nc2ccc(F)cc2)c1	Tb MetRS inh 22.1 | Tb MetRS conf 32.7 | Jurkat tox inactive | Tb MetRS inh FP inactive
S=C(Nc1ccccc1)Nc1nc2ccccc2n1CCOc1ccccc1	Tb MetRS inh 18 | Tb MetRS conf inactive | Jurkat tox inactive | Tb MetRS inh FP inactive
Cn1c(N)c(C(=O)COC(=O)C2CCN(S(=O)(=O)c3cccs3)CC2)c(=O)n(C)c1=O	none
COc1ccc2[nH]c(=O)c(C(c3nnnn3CC3CCCO3)N3CCCCC3)cc2c1 (stereo not given)	none
S=c1[nH]c2nc(Cl)c(Cl)nc2[nH]1	none (no result: UCH37 DUB inh, ATG4B inh)
CCN1C(C)=C(C)S/C1=C1\SC(=S)N(N)C1=O	none
CC(=O)Nc1nc2ccccc2n1CCOc1ccccc1	none
O=C(NNC(=O)c1cc(-c2ccc(Cl)cc2Cl)nc2ccccc12)Nc1ccccc1	Tb MetRS inh 39 | Tb MetRS conf 95 | Jurkat tox inactive | Tb MetRS inh FP 80
C=CCc1cccc(CNc2nc3ccccc3n2CCC)c1O	Tb MetRS inh 18.5 | Tb MetRS conf 31.2 | Jurkat tox inactive | Tb MetRS inh FP 18.0
Fc1ccccc1CSc1nnc(-c2cnccn2)n1Cc1ccco1	none
CCOC(=O)c1oc2ccccc2c1COC(=O)CNC(=O)c1ccccc1	none
CCN(CC)S(=O)(=O)c1ccc(N=NC2=C(O)CCCC2=O)cc1	none
O=C(COC(=O)CCCNC(=O)c1ccc(Cl)cc1)Nc1ccc(Br)cc1	none
Nc1ccc2nc(CCCCc3nc4ccccc4[nH]3)[nH]c2c1	Tb MetRS inh 9.3 | Tb MetRS conf 14.2 | Jurkat tox inactive | Tb MetRS inh FP inactive
O=C1CC(N(CCc2ccccc2)C(=S)Nc2ccccc2)C(=O)N1c1ccccc1 (stereo not given)	Tb MetRS inh 31 | Tb MetRS conf 38 | Jurkat tox inactive | Tb MetRS inh FP 23
CC(C)(C)C1CCC(=NNC(=O)CN(c2ccccc2)S(=O)(=O)c2ccccc2[N+](=O)[O-])CC1 (stereo not given)	none
NS(=O)(=O)c1ccc(NC(=O)c2c(F)cccc2Cl)cc1	Tb MetRS inh 7.9 | Tb MetRS conf inactive | Jurkat tox inactive | Tb MetRS inh FP inactive
O=C(CCC(=O)Nc1ccc(Cl)cc1Cl)NNC(=O)Nc1ccccc1	Tb MetRS inh 13 | Tb MetRS conf 26 | Jurkat tox inactive | Tb MetRS inh FP inactive
O=C(NCc1cccnc1)C(=O)NCC(c1ccco1)N1CCN(c2ccccc2F)CC1 (stereo not given)	none
Nc1cc(C(=O)OCC(=O)NCc2ccc(F)cc2)ccc1Cl	Tb MetRS inh 43.0 | Tb MetRS conf 62.6 | Jurkat tox inactive | Tb MetRS inh FP 33.8
Cc1cc(Cl)ccc1OCC(=O)NCC(=O)N/N=C/c1ccco1	Tb MetRS inh 6.8 (no result: UCH37 DUB inh) | Tb MetRS conf 70.9 | Jurkat tox inactive | Tb MetRS inh FP 19.7
CC(=O)c1cccc(NC(=O)Cn2cnc(S(=O)(=O)N3CCCCC3)c2)c1	none

Screening data (PubChem)
